Experimental data: ChEMBL document CHEMBL1128440 (J Med Chem, 1995)

Experiments:
[1] = species: Rattus norvegicus; assay: Tissue biodistribution into estrogen-primed immature female rat blood at 3 hr time interval; type: ADME, organism-based; settings: in vivo
How it was run: (§1)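 Immature female Sprague-Dawley rats (25 days old, ≈50 g, five per time point) primed with estradiol, 5 μg sc daily for 2 days in 50% ethanol/sunflower seed oil, used 24 h after the last injection. The 18F-labeled ligand was given iv by tail vein in 10% ethanol/saline. Decapitated at 1 or 3 h; blood and organs weighed and gamma-counted. Reported as %ID/g ± SD, n = 5.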

[2] = species: Rattus norvegicus; assay: Tissue biodistribution into estrogen-primed immature female rat muscle at 1 hr low time interval; type: ADME, organism-based; settings: in vivo; how it was run: as §1
[3] = species: Rattus norvegicus; assay: Tissue biodistribution into estrogen-primed immature female rat brain at 1 hr low time interval; type: ADME, organism-based; settings: in vivo; how it was run: as §1
[4] = species: Rattus norvegicus; assay: Tissue biodistribution into estrogen-primed immature female rat uterus at 3 hr time interval; type: ADME, organism-based; settings: in vivo; how it was run: as §1
[5] = species: Rattus norvegicus; assay: Tissue biodistribution into estrogen-primed immature female rat kidney at 1 hr blocked time interval; type: ADME, organism-based; settings: in vivo; how it was run: as §1
[6] = species: Rattus norvegicus; assay: Tissue biodistribution into estrogen-primed immature female rat ovaries at 1 hr time interval; type: ADME, organism-based, Female gonad; settings: in vivo; how it was run: as §1
[7] = species: Rattus norvegicus; assay: Tissue biodistribution into estrogen-primed immature female rat liver at 3 hr time interval; type: ADME, organism-based; settings: in vivo; how it was run: as §1
[8] = species: Rattus norvegicus; assay: Tissue biodistribution into estrogen-primed immature female rat kidney at 1 hr low time interval; type: ADME, organism-based; settings: in vivo; how it was run: as §1
[9] = species: Rattus norvegicus; assay: Tissue biodistribution into estrogen-primed immature female rat fat at 1 hr low time interval; type: ADME, organism-based, Adipose tissue; settings: in vivo; how it was run: as §1
[10] = species: Rattus norvegicus; assay: Tissue biodistribution into estrogen-primed immature female rat bone at 1 hr time interval; type: ADME, organism-based, Bone element; settings: in vivo; how it was run: as §1
[11] = species: Rattus norvegicus; assay: Tissue biodistribution into estrogen-primed immature female rat ovaries at 3 hr time interval; type: ADME, organism-based, Female gonad; settings: in vivo; how it was run: as §1
[12] = species: Rattus norvegicus; assay: Tissue biodistribution into estrogen-primed immature female rat muscle at 3 hr time interval; type: ADME, organism-based; settings: in vivo; how it was run: as §1
[13] = species: Rattus norvegicus; assay: Tissue biodistribution into estrogen-primed immature female rat fat at 3 hr time interval; type: ADME, organism-based, Adipose tissue; settings: in vivo; how it was run: as §1
[14] = species: Rattus norvegicus; assay: Tissue biodistribution into estrogen-primed immature female rat ovaries at 1 hr blocked time interval; type: ADME, organism-based; settings: in vivo; how it was run: as §1
[15] = species: Rattus norvegicus; assay: Tissue biodistribution into estrogen-primed immature female rat blood at 1 hr time interval; type: ADME, organism-based; settings: in vivo; how it was run: as §1
[16] = species: Rattus norvegicus; assay: Tissue biodistribution into estrogen-primed immature female rat lung at 1 hr time interval; type: ADME, organism-based; settings: in vivo; how it was run: as §1
[17] = species: Rattus norvegicus; assay: Tissue biodistribution into estrogen-primed immature female rat kidney at 3 hr time interval; type: ADME, organism-based; settings: in vivo; how it was run: as §1
[18] = species: Rattus norvegicus; assay: Tissue biodistribution into estrogen-primed immature female rat uterus/muscle at 1 hr blocked time interval; type: ADME, organism-based; settings: in vivo; how it was run: as §1
[19] = species: Rattus norvegicus; assay: Tissue biodistribution into estrogen-primed immature female rat brain at 3 hr time interval; type: ADME, organism-based; settings: in vivo; how it was run: as §1
[20] = species: Rattus norvegicus; assay: Tissue biodistribution into estrogen-primed immature female rat uterus at 1 hr low time interval; type: ADME, organism-based; settings: in vivo; how it was run: as §1
[21] = species: Rattus norvegicus; assay: Tissue biodistribution into estrogen-primed immature female rat fat at 1 hr time interval; type: ADME, organism-based, Adipose tissue; settings: in vivo; how it was run: as §1
[22] = species: Rattus norvegicus; assay: Tissue biodistribution into estrogen-primed immature female rat brain at 1 hr blocked time interval; type: ADME, organism-based; settings: in vivo; how it was run: as §1
[23] = target: T1, Progesterone receptor (Homo sapiens) (UniProt P06401); assay: Nonspecific binding affinity against progesterone receptor was estimated relative to compound R5020
T1 sequence (whole entry): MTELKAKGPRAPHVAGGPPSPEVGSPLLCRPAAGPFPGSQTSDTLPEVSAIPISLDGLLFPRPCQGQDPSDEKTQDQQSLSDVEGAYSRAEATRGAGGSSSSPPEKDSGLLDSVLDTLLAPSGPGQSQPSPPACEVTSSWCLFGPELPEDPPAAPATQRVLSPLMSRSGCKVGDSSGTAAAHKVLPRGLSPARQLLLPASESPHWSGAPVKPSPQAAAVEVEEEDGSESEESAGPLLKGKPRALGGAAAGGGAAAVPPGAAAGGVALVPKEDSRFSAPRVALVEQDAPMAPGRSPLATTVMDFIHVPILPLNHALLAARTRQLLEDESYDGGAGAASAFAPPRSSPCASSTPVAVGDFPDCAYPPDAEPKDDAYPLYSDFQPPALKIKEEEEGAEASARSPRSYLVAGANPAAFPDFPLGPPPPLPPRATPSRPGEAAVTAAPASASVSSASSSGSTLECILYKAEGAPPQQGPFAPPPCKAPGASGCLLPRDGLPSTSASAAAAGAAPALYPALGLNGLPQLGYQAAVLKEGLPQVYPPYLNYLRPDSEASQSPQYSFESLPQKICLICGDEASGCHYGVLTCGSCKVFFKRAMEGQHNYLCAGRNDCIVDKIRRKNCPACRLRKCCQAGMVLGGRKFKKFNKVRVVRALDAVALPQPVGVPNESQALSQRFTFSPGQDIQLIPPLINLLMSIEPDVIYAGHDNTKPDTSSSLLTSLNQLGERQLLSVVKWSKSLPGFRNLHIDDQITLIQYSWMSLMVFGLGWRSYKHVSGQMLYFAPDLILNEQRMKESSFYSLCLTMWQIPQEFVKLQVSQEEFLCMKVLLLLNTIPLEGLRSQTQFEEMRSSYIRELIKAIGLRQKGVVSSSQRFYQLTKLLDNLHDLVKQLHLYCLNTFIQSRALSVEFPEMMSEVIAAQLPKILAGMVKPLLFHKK

[24] = species: Rattus norvegicus; assay: Tissue biodistribution into estrogen-primed immature female rat muscle at 1 hr blocked time interval; type: ADME, organism-based; settings: in vivo; how it was run: as §1
[25] = species: Rattus norvegicus; assay: Tissue biodistribution into estrogen-primed immature female rat brain at 1 hr time interval; type: ADME, organism-based; settings: in vivo; how it was run: as §1
[26] = species: Rattus norvegicus; assay: Tissue biodistribution into estrogen-primed immature female rat bone at 1 hr low time interval; type: ADME, organism-based, Bone element; settings: in vivo; how it was run: as §1

CC1(c2ccco2)O[C@@H]2CC3C4CCC5=CC(=O)CC[C@@H]5C4CC[C@]3(C)[C@]2(C(=O)CF)O1 (stereo partly specified)
Injected dose/g [1]: 0.14% | Injected dose/g [2]: 0.25% | Injected dose/g [3]: 0.34% | Injected dose/g [4]: 8.65% | Injected dose/g [5]: 1.84% | Injected dose/g [6]: 3.04% | Injected dose/g [7]: 1.61% | Injected dose/g [8]: 0.97% | Injected dose/g [9]: 1.86% | Injected dose/g [10]: 1.15% | Injected dose/g [11]: 2.66% | Injected dose/g [12]: 0.2% | Injected dose/g [13]: 4.16% | Injected dose/g [14]: 1.52% | Injected dose/g [15]: 0.32% | Injected dose/g [16]: 1.92% | Injected dose/g [17]: 0.76% | uterus/muscle ratio [18]: 2.68 | Injected dose/g [19]: 0.19% | Injected dose/g [20]: 3.46% | Injected dose/g [21]: 2.86% | Injected dose/g [22]: 0.49% | NSB [23]: 1.09 | Injected dose/g [24]: 0.54% | Injected dose/g [25]: 0.58% | Injected dose/g [26]: 0.84%
